Data taken from ChEMBL document CHEMBL3352729, “Hydroxybenzothiophene Ketones Are Efficient Pre-mRNA Splicing Modulators Due to Dual Inhibition of Dyrk1A and Clk1/4” (ACS Med Chem Lett, 2014).
Calls of active or inactive are those of the source. No cut-off for these calls is given here.

How the values were obtained:
[1] = biological target: Casein kinase II subunit alpha (Homo sapiens) (UniProt P68400); experiment: Inhibition of CK2alpha (unknown origin) at 5 uM
[2] = biological target: T1, Dual specificity tyrosine-phosphorylation-regulated kinase 1A (Homo sapiens, UniProt Q13627); experiment: Inhibition of recombinant Dyrk1A (unknown origin) using KKISGRLSPIMTEQ-NH2 peptide substrate
How it was run: (§1)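 Kinase activity was measured in a cell-free assay with recombinant enzyme and peptide substrate at 100 μM ATP. Values are reported as IC50.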

[3] = biological target: T2, Dual specificity tyrosine-phosphorylation-regulated kinase 2 (Homo sapiens) (UniProt Q92630); experiment: Inhibition of recombinant Dyrk2 (unknown origin) using KKISGRLSPIMTEQ-NH2 peptide substrate at 5 uM
T2 sequence (whole entry): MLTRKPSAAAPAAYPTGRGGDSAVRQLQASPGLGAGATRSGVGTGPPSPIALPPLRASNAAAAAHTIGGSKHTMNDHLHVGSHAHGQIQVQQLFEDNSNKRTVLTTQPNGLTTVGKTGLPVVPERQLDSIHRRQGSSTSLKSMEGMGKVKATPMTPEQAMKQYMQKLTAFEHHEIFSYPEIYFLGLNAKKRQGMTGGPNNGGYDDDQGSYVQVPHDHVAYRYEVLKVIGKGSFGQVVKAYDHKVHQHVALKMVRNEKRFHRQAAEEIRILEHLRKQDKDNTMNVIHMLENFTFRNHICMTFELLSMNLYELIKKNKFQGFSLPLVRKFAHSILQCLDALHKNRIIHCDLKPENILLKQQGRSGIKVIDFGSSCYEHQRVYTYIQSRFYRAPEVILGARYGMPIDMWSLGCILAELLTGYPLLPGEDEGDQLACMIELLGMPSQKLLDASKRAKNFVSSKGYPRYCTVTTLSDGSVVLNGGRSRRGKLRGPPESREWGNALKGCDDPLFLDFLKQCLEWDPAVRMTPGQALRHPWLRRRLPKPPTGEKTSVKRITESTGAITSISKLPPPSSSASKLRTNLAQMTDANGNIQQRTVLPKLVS

[4] = biological target: T3, Dual specificity tyrosine-phosphorylation-regulated kinase 1B (Homo sapiens, UniProt Q9Y463); experiment: Inhibition of recombinant Dyrk1B (unknown origin) using KKISGRLSPIMTEQ-NH2 peptide substrate
Target sequence in this assay (Q9Y463 whole entry): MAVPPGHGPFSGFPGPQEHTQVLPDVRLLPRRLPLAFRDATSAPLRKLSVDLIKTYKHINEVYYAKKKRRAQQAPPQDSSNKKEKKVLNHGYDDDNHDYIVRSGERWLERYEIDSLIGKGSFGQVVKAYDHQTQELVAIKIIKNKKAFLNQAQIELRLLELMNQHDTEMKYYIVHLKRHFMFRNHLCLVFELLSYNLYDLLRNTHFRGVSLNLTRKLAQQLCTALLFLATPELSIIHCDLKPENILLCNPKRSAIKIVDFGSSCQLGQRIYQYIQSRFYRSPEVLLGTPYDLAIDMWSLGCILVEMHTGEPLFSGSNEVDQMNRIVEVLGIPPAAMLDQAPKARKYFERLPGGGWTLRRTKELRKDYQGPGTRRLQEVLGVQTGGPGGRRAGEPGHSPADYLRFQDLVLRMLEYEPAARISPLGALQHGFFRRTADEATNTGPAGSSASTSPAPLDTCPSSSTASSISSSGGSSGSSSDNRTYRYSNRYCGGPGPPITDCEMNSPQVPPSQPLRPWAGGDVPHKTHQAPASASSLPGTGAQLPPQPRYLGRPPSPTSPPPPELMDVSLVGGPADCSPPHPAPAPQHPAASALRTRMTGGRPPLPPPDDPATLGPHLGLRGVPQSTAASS

[5] = biological target: T4, Dual specificity protein kinase CLK1 (Homo sapiens, UniProt P49759); experiment: Inhibition of recombinant Clk1 (unknown origin) using GRSRSRSRSR peptide substrate; how it was run: as §1
Target sequence in this assay (P49759 whole entry): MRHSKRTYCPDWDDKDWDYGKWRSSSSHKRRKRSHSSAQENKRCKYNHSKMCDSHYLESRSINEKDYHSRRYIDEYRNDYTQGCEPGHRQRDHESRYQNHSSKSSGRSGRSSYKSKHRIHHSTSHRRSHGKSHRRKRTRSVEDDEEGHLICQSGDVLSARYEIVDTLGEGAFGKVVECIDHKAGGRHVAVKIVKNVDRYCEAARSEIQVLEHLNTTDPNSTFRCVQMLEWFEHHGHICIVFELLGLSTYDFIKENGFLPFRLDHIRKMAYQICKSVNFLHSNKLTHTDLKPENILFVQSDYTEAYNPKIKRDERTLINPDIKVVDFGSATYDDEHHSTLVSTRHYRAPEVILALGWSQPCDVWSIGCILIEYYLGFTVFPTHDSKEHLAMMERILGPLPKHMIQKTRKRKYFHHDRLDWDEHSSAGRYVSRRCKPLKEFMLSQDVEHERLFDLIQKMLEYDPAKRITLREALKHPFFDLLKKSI

[6] = biological target: T4, Dual specificity protein kinase CLK1; experiment: Inhibition of recombinant Clk1 (unknown origin) using GRSRSRSRSR peptide substrate at 5 uM
Target sequence in this assay (P49759 whole entry, looked up): as the sequence (P49759 whole entry) above

[7] = biological target: T1, Dual specificity tyrosine-phosphorylation-regulated kinase 1A; experiment: Inhibition of recombinant Dyrk1A (unknown origin) using KKISGRLSPIMTEQ-NH2 peptide substrate at 5 uM
[8] = biological target: T3, Dual specificity tyrosine-phosphorylation-regulated kinase 1B; experiment: Inhibition of recombinant Dyrk1B (unknown origin) using KKISGRLSPIMTEQ-NH2 peptide substrate at 5 uM
Target sequence in this assay (Q9Y463 whole entry, looked up): as the sequence (Q9Y463 whole entry) above

[9] = system: STO; experiment: Modulation of pre-mRNA splicing in human STO cells assessed as increase in mature Clk1 mRNA production at 10 to 20 uM by RT-PCR analysis
[10] = Modulation of Clk/sty pre-mRNA splicing in human STO cells assessed as concentration required to increase in mature Clk2 mRNA level by RT-PCR analysis; format: functional, cell-based; settings: in the assay text read “Clk1” for “Clk2”
How it was run: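 STO cells were treated for 4 h with compound added to the culture medium, with 0.05% DMSO as control. Total RNA was purified, and the Clk1/Sty splicing pattern was analysed by RT-PCR. Read-outs were the concentration for a 5-fold increase, the concentration for half-maximal generation of mature Clk1 mRNA, and the maximum fold increase over DMSO. Data are means of three independent experiments run in triplicate.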

[11] = biological target: T5, 17-beta-hydroxysteroid dehydrogenase type 1 (Homo sapiens, UniProt P14061); experiment: Inhibition of 17-betaHSD1 (unknown origin)
T5 sequence (P14061 whole entry): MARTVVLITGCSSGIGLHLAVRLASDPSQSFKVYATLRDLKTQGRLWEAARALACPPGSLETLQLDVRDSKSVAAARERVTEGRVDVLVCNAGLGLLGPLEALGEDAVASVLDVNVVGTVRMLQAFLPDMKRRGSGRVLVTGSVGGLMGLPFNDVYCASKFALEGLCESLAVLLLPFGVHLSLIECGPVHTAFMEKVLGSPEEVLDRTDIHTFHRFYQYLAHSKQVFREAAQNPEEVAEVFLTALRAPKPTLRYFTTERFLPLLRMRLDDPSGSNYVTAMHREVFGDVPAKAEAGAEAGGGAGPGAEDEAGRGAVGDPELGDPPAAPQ

[12] = Modulation of Clk/sty pre-mRNA splicing in human STO cells assessed as concentration required to increase in mature Clk1 mRNA level by RT-PCR analysis relative to control
[13] = Modulation of Clk/sty pre-mRNA splicing in human STO cells assessed as concentration required to 5 fold increase in mature Clk1 mRNA level by RT-PCR analysis
[14] = Modulation of Clk/sty pre-mRNA splicing in human STO cells assessed as concentration required to increase in mature Clk1 mRNA level by RT-PCR analysis
[15] = biological target: T6, 17-beta-hydroxysteroid dehydrogenase type 1 (Homo sapiens) (UniProt P14061); experiment: Inhibition of 17-betaHSD1 (unknown origin) at 5 uM
T6 sequence (whole entry): T5 sequence (P14061 whole entry)

Sequence of Casein kinase II subunit alpha (Homo sapiens) (P68400 whole entry, looked up): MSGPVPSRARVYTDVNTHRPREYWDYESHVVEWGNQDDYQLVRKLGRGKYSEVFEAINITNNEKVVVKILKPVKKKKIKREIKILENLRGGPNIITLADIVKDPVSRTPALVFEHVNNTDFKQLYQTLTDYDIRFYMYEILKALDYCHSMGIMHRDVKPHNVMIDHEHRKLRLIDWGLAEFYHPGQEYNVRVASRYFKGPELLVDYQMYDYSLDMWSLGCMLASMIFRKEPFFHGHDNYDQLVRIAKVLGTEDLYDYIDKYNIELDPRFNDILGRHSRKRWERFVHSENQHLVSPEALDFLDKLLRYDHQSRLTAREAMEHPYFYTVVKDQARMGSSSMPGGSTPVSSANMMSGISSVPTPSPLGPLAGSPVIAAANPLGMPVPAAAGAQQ

inhibition [1] [%] | IC50 [2] [nM] | inhibition [3] [%] | IC50 [4] [nM] | IC50 [5] [nM] | inhibition [6] [%] | inhibition [7] [%] | inhibition [8] [%] | EC50 [10] [nM] | IC50 [11] [nM] | EC50 [14] [nM] | SMILES | Activity [9] | fold change (FC) [12] | Activity [13] [µM] | inhibition [15]
17 | 9700 | 38 | 1300 | 1000 |  |  |  |  |  |  | O=C(c1ccc(O)cc1)c1cc2cc(O)ccc2o1 |  |  |  | 
 | 2900 |  | 2300 | 1900 |  |  |  |  |  |  | O=C(c1cccc(O)c1)c1ccc2cc(O)ccc2c1 |  |  |  | 
 |  | -7 |  |  | 47 | 10 | 40 |  |  |  | COc1cccc(C(=O)c2cc3cc(OC)ccc3s2)c1 |  |  |  | 
10 | 200 | 50 | 200 | 50 |  |  |  | 1800 | 195 |  | Cc1ccc(C(=O)c2cc3cc(O)ccc3s2)cc1O | Active | 9.5 | 1.9 | 
 | 11000 | 8 | 7000 |  | 25 |  |  |  |  |  | Cc1cc(C(=O)c2cc3cc(O)ccc3s2)ccc1O |  |  |  | 
24 | 42000 | 15 |  |  |  |  | 6 |  |  |  | O=C(c1cccc(O)c1)c1cc2ccccc2s1 |  |  |  | 
 |  |  |  |  |  |  |  | 6600 |  |  | CCN1/C(=C/C(C)=O)Sc2ccc(OC)cc21 |  | 17 | 3.1 | 
31 | 3400 | 25 | 2700 | 2100 |  |  |  |  |  |  | Cn1c(C(=O)c2cccc(O)c2)cc2cc(O)ccc21 |  |  |  | 
20 | 2000 | 30 | 400 | 50 |  |  |  |  |  |  | O=C(c1cc2cc(O)ccc2s1)c1cc(O)ccc1F |  |  |  | 
15 | 1200 | 27 | 400 | 300 |  |  |  |  |  |  | O=C(c1ccc(F)c(O)c1)c1cc2cc(O)ccc2s1 |  |  |  | 
13 | 2000 | 37 | 1000 | 200 |  |  |  |  |  |  | O=C(c1ccccc1)c1cc2cc(O)ccc2s1 |  |  |  | 
 | 900 | 41 | 1600 | 100 |  |  |  |  |  | 2100 | COc1ccc2sc(C(=O)N(C)OC)cc2c1 |  | 8.1 | 2.4 | inactive
22 | 15000 | 24 |  | 2000 |  |  | 41 |  |  |  | O=C(c1cccc(O)c1)c1cc2cc(O)ccc2[nH]1 |  |  |  | 
33 | 3400 | 25 | 800 | 300 |  |  |  |  |  |  | O=C(c1ccc(O)cc1)c1cc2cc(O)ccc2s1 |  |  |  | 
12 | 400 | 49 | 200 | 100 |  |  |  |  |  |  | O=C(c1cccc(O)c1)c1cc2cc(O)ccc2s1 | Active |  |  | 
21 | 3100 | 34 | 6100 | 1900 |  |  |  |  |  |  | O=C(c1cccc(O)c1)c1cc2cc(O)ccc2o1 |  |  |  | 
10 | 6000 | 6 | 2300 | 400 |  |  |  |  |  |  | N#Cc1cccc(C(=O)c2cc3cc(O)ccc3s2)c1 |  |  |  | 

SMILES | inhibition [1] [%] | IC50 [2] [nM] | inhibition [3] [%] | IC50 [4] [nM] | IC50 [5] [nM] | inhibition [6] [%] | inhibition [7] [%] | inhibition [8] [%] | EC50 [10] [nM] | IC50 [11] [nM] | EC50 [14] [nM] | Activity [9] | fold change (FC) [12] | Activity [13] [µM] | inhibition [15]
CC(=O)c1cc2cc(O)ccc2s1 | 9 | 200 | 46 | 100 | 60 |  |  |  | 8900 |  |  | Active | 21.4 | 1.1 | inactive
